# A selection: hits, their analogues and other compounds. The true share with any hit is near 2.5%.
# TRPC4 PAM: allosteric potentiators of mouse TRPC4 channel; Q9QUQ5; HEK293 TRPC4beta/mu-opioid, DAMGO EC20, Fluo-4 Ca2+ flux; stronger effect = higher value; B-score at 10 µM; actives 0.42% (n = 310,000);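 active = B-score of calcium response area above 5 SD of library B-scores, with initial fluorescence ratio within 5 SD of library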;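 also: B-score of integrated fluorescence ratio over time as area under calcium response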
# DSG3 Ab inh: blocks pemphigus antibody binding to human desmoglein-3 | AID 588358 | P32926 | DSG3-coupled beads, scFv-anti-DSG3-GFP binding, flow cytometry; stronger effect = lower value | binding (percent of control), % at 10 µM | actives 0.48% (n = 310,000);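 active = binding more than 3 SD below its plate's average and above zero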;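 also: hits lower antibody fragment binding to DSG3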
# Target sequence (P32926 whole entry, looked up, the tested form may be a part): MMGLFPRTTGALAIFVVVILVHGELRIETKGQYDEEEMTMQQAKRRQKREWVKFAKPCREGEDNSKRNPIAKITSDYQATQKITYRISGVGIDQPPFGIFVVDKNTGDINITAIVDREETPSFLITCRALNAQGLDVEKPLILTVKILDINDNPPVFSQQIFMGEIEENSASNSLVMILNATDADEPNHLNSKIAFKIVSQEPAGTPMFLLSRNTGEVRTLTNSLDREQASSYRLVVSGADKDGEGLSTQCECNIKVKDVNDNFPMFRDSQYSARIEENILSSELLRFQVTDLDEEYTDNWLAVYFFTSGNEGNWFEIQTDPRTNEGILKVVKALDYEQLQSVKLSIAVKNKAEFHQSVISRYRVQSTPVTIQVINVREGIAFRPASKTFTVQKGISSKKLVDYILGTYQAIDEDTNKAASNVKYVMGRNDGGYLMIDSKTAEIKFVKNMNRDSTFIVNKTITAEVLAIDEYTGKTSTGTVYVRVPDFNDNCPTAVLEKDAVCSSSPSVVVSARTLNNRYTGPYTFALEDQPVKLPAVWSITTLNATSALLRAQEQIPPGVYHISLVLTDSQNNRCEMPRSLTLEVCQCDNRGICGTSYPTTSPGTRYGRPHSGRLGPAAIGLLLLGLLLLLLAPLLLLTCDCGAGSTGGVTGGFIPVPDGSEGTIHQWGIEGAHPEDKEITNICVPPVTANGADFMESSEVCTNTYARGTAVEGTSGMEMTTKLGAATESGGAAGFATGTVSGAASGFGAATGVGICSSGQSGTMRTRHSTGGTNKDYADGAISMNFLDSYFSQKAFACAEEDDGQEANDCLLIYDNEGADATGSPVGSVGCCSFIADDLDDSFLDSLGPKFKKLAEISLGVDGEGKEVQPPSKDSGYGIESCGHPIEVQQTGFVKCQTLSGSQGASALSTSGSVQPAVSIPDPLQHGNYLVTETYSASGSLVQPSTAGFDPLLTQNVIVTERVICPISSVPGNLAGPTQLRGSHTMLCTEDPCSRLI
# TRPC6 act: activates the mouse TRPC6 cation channel. Q61143. HEK293-TRPC6 membrane potential dye fluorescence; stronger effect = higher value. B-score at 10 µM. actives 0.13% (n = 310,000). AID 2550;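 active = B-score of the integrated fluorescence ratio above library mean plus 3 SD, and starting fluorescence ratio within library mean plus 5 SD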;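 also: higher score means more depolarization so channel activation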
# TRPC4 act: TRPC4 (mouse) channel activation; Q9QUQ5; HEK293 TRPC4beta/mu-opioid, Fluo4 calcium fluorescence; stronger effect = higher value; B-score at 10 µM; actives 0.49% (n = 310,000);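 active = B-score above 5 SD of library B-scores, and initial fluorescence ratio not above library mean plus 5 SD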;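 also: positive B-score marks a calcium rise read as TRPC4 activation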
#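 Assay system: HEK293 stable line with TRPC4beta plus mu-opioid receptor. Times: dye 45 min RT, read 110 s. Measured by: kinetic Fluo4 calcium fluorescence. Measure: B score of integrated ratio. Controls: assay buffer as low control, maximal DAMGO as high control.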
# TRPC4 inh: inhibitors of mouse TRPC4 channel; AID 2247; B-score at 10 µM; actives 0.39% (n = 300,000); Q9QUQ5; HEK293 TRPC4beta/mu-opioid, DAMGO-evoked Fluo4 calcium flux; stronger effect = lower value;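 active = B-score over 3 SD under the library average, no early fluorescence shift, positive overall ratio signal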
#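 material = TRPC4beta/mu-opioid receptor HEK293 cell line | probe or stimulus = sequential submaximal and maximal DAMGO stimulation | compound dosing = one concentration per compound | measured by = Fluo4 Ca2+ flux fluorescence | evaluation = integrated fluorescence ratio relative to baseline, converted to per-well B score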
# TRPC6 inh: blocks the mouse TRPC6 cation channel | HEK293-TRPC6, membrane potential dye, ACh-evoked depolarization; stronger effect = lower value | actives 1.1% (n = 310,000) | Q61143 | B-score at 10 µM;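 active = B-score under library mean minus 3 SD, initial fluorescence not abnormally high, positive integrated signal ratio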;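 also: B-score derived from integrated fluorescence ratio over the kinetic read; more negative B-score means stronger inhibition of depolarization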
# TRPC4 sel inh 2: mouse TRPC4 off-target activity of TRPC6 inhibitors, second screen. inhibition, % at 10 µM. shares compounds with TRPC6 inh. actives 42% (n = 920). HEK293 TRPC4/MOR, membrane potential dye fluorescence; channel activated by saturating DAMGO dose;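 active = compounds whose fluorescence signal differed from control wells by over 3 SD, either direction, in both duplicate plates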
# TRPC4 spec: tests whether TRPC6 inhibitors also affect mouse TRPC4. shares compounds with TRPC6 inh. HEK293 TRPC4/mu-opioid, membrane potential fluorescence. activity change, negative = inhibition, % at 10 µM. actives 61% (n = 920). AID 2777;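 active = rise or fall in signal beyond 3 SD of buffer-only wells in both replicate plates, either sign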;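 also: integrated kinetic ratio of fluorescence range over baseline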
# HEK293 MPD ctr 2-1: parental HEK293 nonspecific activity of TRPC6 inhibitors, second screen; signal change vs control, % at 10 µM; AID 2779; actives 31% (n = 920); parental HEK293 membrane potential dye fluorescence; maximal acetylcholine challenge after compound addition; shares compounds with TRPC6 inh;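 active = membrane potential signal moving either way by over 3 SD of the maximum-effect control, in both duplicate plates, meaning non-specific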
# HEK293 MPD ctr-1: parental HEK293 nonspecific activity of TRPC6 inhibitors | shares compounds with TRPC6 inh | actives 60% (n = 920) | parental HEK293 membrane potential dye fluorescence | membrane potential signal change, % at 10 µM;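 active = membrane potential signal shifting up or down by more than 3 SD of buffer-only wells, on both duplicate plates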
# HEK293 MPD ctr-2: checks TRPC6 modulator effects in parental HEK293 cells. actives 51% (n = 2,400). membrane potential signal change, % at 10 µM. membrane potential dye fluorescence. shares compounds with TRPC6 inh. AID 488924;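 active = membrane potential signal moves up or down beyond 5 SD from buffer-only wells, on both duplicate plates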
# HEK293 MPD ctr 2-2: second counter-screen for TRPC6 modulators: effect in parental HEK293 cells | shares compounds with TRPC6 inh | membrane potential dye fluorescence; after compound, maximal acetylcholine stimulation | inhibition, % at 10 µM | actives 14% (n = 2,400) | AID 488926;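 active = membrane potential signal drops by more than 5 SD from the mean control signal, in both duplicate plates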;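 also: plate controls were acetylcholine ECmax control wells for no effect and buffer only wells for full effect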
# TRPC4 ctr mod: tests whether TRPC6 modulators also affect mouse TRPC4; shares compounds with TRPC6 inh; HEK293 TRPC4/mu-opioid, membrane potential fluorescence; percent change from control (negative = decrease, positive = increase), % at 10 µM; actives 69% (n = 2,400); AID 488927;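 active = membrane potential signal moved up or down beyond 5 SD of buffer control wells, in both duplicate plates, actives on both sides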;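 also: plate controls were assay buffer wells for no effect and DAMGO maximal-effect wells for full effect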
# TRPC4 ctr inh 2: mouse TRPC4 off-target activity of TRPC6 modulators, second screen; HEK293 TRPC4/mu-opioid, membrane potential dye fluorescence; stimulated with maximal-effect DAMGO; shares compounds with TRPC6 inh; AID 488928; actives 55% (n = 2,400); inhibition, % at 10 µM;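 active = drop in membrane potential signal beyond 5 SD of the control wells in both duplicate plates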;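 also: TRPC4 counter screen for TRPC6 hits run under conditions tuned for TRPC6 not TRPC4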
# TRPC6 inh conf: confirmation of mouse TRPC6 inhibitors. HEK293-TRPC6, membrane potential dye, ACh-evoked depolarization. AID 488960. shares compounds with TRPC6 inh. actives 43% (n = 3,300). inhibition, % at 10 µM;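 active = fluorescence ratio falls more than 5 SD below the full-stimulation control mean, in both duplicate runs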;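 also: integrated fluorescence ratio of peak minus minimum over baseline after agonist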
# TRPC6 act conf: confirmation of mouse TRPC6 activators | activation, % at 10 µM | HEK293-TRPC6 membrane potential dye fluorescence, FDSS | shares compounds with TRPC6 inh | actives 11% (n = 2,800);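 active = ratio signal rise beyond 5 SD above unstimulated control wells' mean, seen in both duplicate runs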;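 also: plate controls were buffer EC0 wells for no effect and acetylcholine ECmax response for full effect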
# Numbers without * were called inactive; i = inactive; · = not tested or not shown.
SMILES,TRPC4 PAM,DSG3 Ab inh,TRPC6 act,TRPC4 act,TRPC4 inh,TRPC6 inh,HEK293 MPD ctr-2,HEK293 MPD ctr 2-2,TRPC4 ctr mod,TRPC4 ctr inh 2,TRPC6 inh conf,TRPC6 act conf,others
CCC[n+]1c2ccccc2cc2ccccc21,i,90,i,i,i,-12*,-176%*,84%*,-91%*,66%*,68%*,i,
O=C(Nc1ccncc1)c1ccc(N2CCCC2=O)cc1,i,102,i,i,i,-7.1*,-238%*,i,-42%*,34%*,i,i,
CCCn1c(NCc2c[nH]c3ccccc23)nc2ccccc21,i,·,i,i,i,-8.5*,·,·,·,·,i,i,TRPC4 sel inh 2=25%*;TRPC4 spec=-16%*;HEK293 MPD ctr 2-1=i;HEK293 MPD ctr-1=-209%*
CCCN1CCN(CC(=O)Nc2nncs2)CC1,i,111,i,i,i,i,·,·,·,·,·,·,
CC(C)(C)S(=O)N1Cc2cn(Cc3ccccc3)c(=O)cc2[C@H]1CCO (some centres not stated),·,107,·,·,·,·,·,·,·,·,·,·,
CN1/C(=C\C=O)C(C)(C)c2ccccc21,i,91,i,i,i,i,·,·,·,·,·,·,
Cc1cc(N2CCN(C)CC2)nc2ccc(NC(=S)NCCC(C)C)cc12,i,102,i,i,i,-6.2*,-110%*,i,-27%*,72%*,56%*,i,
COc1ccc(CNC(=O)CCC(=O)Nc2ccc(Cl)cc2)cc1,i,101,i,i,i,i,·,·,·,·,·,·,
O=C(/C=C/c1cn(CC(O)CN2CCCCC2)c2ccccc12)c1ccccc1 (configuration not stated),i,·,i,i,i,-6.4*,294%*,i,i,84%*,74%*,·,
Cc1cc(Nc2cccc([N+](=O)[O-])c2)c2cccc(C)c2n1,i,98,i,i,i,-6.8*,·,·,·,·,i,i,TRPC4 sel inh 2=62%*;TRPC4 spec=-24%*;HEK293 MPD ctr 2-1=43%*;HEK293 MPD ctr-1=-444%*
COC(=O)c1cc(OC(=O)c2ccc(=O)[nH]c2)cc(C(=O)OC)c1,i,·,i,i,i,i,·,·,·,·,·,·,
CN(C)C(=O)c1c([N+](=O)[O-])c(C(C)(C)C)nn1C,i,83,i,i,i,-6.2*,i,i,i,i,i,i,
